For series [1], the system named is Echinochloa crus-galli. The series can be described thus: (§1) Phytotoxicity against Echinochloa crus-galli (barnyard grass) assessed as mortality measured after 3 days at 5 mg/ml by foliar spraying. The series is classed as functional. The following applies: for mortality at 5000 µg/mL: 72 h. In a few lines: (§2)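 Whole plants sprayed on the foliage with freshly prepared test solution at 5 mg/mL. Spray volume was matched to foliar surface area, roughly 1 to 3 mL per pot. One or two pots were treated per species, depending on foliar area and plant availability.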

For series [2], the system named is Poa annua. The series can be described thus: Phytotoxicity against annual bluegrass Poa annua assessed as mortality measured after 3 days at 5 mg/ml by foliar spraying. It counts as functional. The following applies: 72 h. Put shortly:
as §2

For series [3], the system named is Leptochloa. Description: Phytotoxicity against Leptochloa fascicularis (sprangletop) assessed as mortality measured after 3 days at 5 mg/ml by foliar spraying. The following applies: 72 h. The series is classed as functional. Put shortly: as §2
The test system of series [4] is Erigeron canadensis. Description: Phytotoxicity against Conyza canadensis (horseweed)assessed as mortality measured after 3 days at 5 mg/ml by foliar spraying. The series is classed as functional. The following applies: 72 h. In a few lines: as §2
Series [5] concerns Convolvulus arvensis. The series can be described thus: Phytotoxicity against Convolvulus arvensis assessed as mortality measured after 3 days at 5 mg/ml by foliar spraying. The following applies: 72 h. It counts as functional. In a few lines:
as §2

The test system of series [6] is Amaranthus retroflexus. Description: Phytotoxicity against Amaranthus retroflexus assessed as mortality measured after 3 days at 5 mg/ml by foliar spraying. The series is classed as functional. The following applies: 72 h. In a few lines:
as §2

Series [7] has as its system Digitaria sanguinalis. The series can be described thus: Phytotoxicity against Digitaria sanguinalis (hairy crabgrass) assessed as mortality measured after 3 days at 5 mg/ml by foliar spraying. It counts as functional. The following applies: 72 h. In a few lines: as §2
The test system of series [8] is Solanum nigrum. Description: Phytotoxicity against Solanum nigrum (black nightshade) assessed as mortality measured after 3 days at 5 mg/ml by foliar spraying. The series is classed as functional. The following applies: 72 h. In a few lines:
as §2

Series [9] concerns Cyperus difformis. The series can be described thus: Phytotoxicity against sedge Cyperus difformis assessed as mortality measured after 3 days at 5 mg/ml by foliar spraying. The series is classed as functional. The following applies: 72 h. Put shortly: as §2
Series [10] deals with Taraxacum officinale. Description: Phytotoxicity against dandelion Taraxacum officinale (dandelion) assessed as mortality measured after 3 days at 5 mg/ml by foliar spraying. The series is classed as functional. The following applies: 72 h. In a few lines: as §2
Series [11] relates to Rumex crispus. Description: Phytotoxicity against curly dock Rumex crispus assessed as mortality measured after 3 days at 5 mg/ml by foliar spraying. It counts as functional. The following applies: 72 h. Put shortly: as §2
Series [12] deals with Echinochloa crus-galli. The series is described as §1. It counts as functional. The following applies: 72 h. Put shortly: as §2
For series [13], the system named is Oryza sativa. The series can be described thus: Herbicidal activity against Oryza sativa (rice) (M-104) Oryza sativa L assessed as mortality measured after 3 days at 5 mg/ml by foliar spraying. It counts as organism-based. The following applies: in vivo, other, 72 h. Put shortly:
as §2

Series [14] concerns Chenopodium album. The series can be described thus: Phytotoxicity against Chenopodium album assessed as mortality measured after 3 days at 5 mg/ml by foliar spraying. The following applies: 72 h. The series is classed as functional. In a few lines: as §2
In series [15] the test system is Mutarda arvensis. Description: Phytotoxicity against wild mustard Sinapis arvensis assessed as mortality measured after 3 days at 5 mg/ml by foliar spraying. It counts as functional. The following applies: 72 h. Put shortly:
as §2

Molecules are shown by their SMILES. The source made the active and inactive calls. The rule behind the calls is not given here.

As for `CCCCC/C=C\C=C\C(=O)N1CCCCC1` [(2E,4Z-DECADIENOYL)PIPERIDINE], the mortality (usually the share of the test organisms that died) at 5000 µg/mL in [1] was found to be 80%.

With `CCCCCCCCCC(=O)O` [DECANOIC ACID], in series [1], the mortality at 5000 µg/mL was 80%.

For `CCCCCCCCCC(=O)N1CCCCCC1` [N-(DECANOYL)HEXAMETHYLENEIMINE], the mortality at 5000 µg/mL in series [1] is 80%.

Regarding `CCCCCCC/C=C/C(=O)N1CCCCC1`, the mortality at 5000 µg/mL in [1] is 80%.

As to `CCCCCCC/C=C/C(=O)NC1CCCC1`, the mortality at 5000 µg/mL in series [1] was less than 20%.

Consider `CCCCC/C=C\C=C\C(=O)N1CCCC1` [(2E,4Z-DECADIENOYL)PYRROLIDINE], for which the mortality at 5000 µg/mL in series [1] is 80%.

For `O=C(/C=C/c1ccccc1)N1CCCCC1`, the mortality at 5000 µg/mL in series [1] is 40%.

Consider `CCCCCCCCCC(=O)NC1CCCC1` [N-CYCLOPENTYLDECANAMIDE], for which, in series [1], the mortality at 5000 µg/mL is less than 20%.

On to `C1CCNCC1`, for which, in series [1], the mortality entry is “inactive”.

For the molecule `C1CCCNCC1`, the mortality result in series [1] is “inactive”.

With `CCCCCCCCCC(=O)N1CCCC1` [N-(DECANOYL)PYRROLIDINE], the mortality at 5000 µg/mL in series [1] turned out to be 80%.

Regarding `O=C(/C=C/c1ccccc1)NC1CCCC1`, in series [1], the mortality at 5000 µg/mL was less than 20%.

For the molecule `CCCCCCC/C=C/C(=O)N1CCCCCC1`, the mortality at 5000 µg/mL in series [1] was 80%.

With `O=C(/C=C/c1ccccc1)N1CCCC1`, the mortality at 5000 µg/mL in series [1] was found to be 80%.

Consider `CCCCCCC/C=C/C(=O)N1CCCC1`, for which the mortality at 5000 µg/mL in series [1] worked out at 80%.

For the molecule `O=C(O)/C=C/c1ccccc1` [CINNAMIC ACID], the mortality at 5000 µg/mL in series [1] came out at 60%.

As to `CCCCC/C=C\C=C\C(=O)NC1CCCC1`, the mortality at 5000 µg/mL in series [1] is less than 20%.

On to `C1CCNC1`, for which the mortality result in series [1] is “inactive”.

For the molecule `O=C(/C=C/c1ccccc1)N1CCCCCC1`, the mortality at 5000 µg/mL in [1] is less than 20%.

Consider `CCCCC/C=C\C=C\C(=O)OCC`, for which the mortality at 5000 µg/mL in [1] is less than 20%.

As for `CCCCCCC/C=C/C(=O)O` [2E-DECENOIC ACID], the mortality at 5000 µg/mL in [1] is 80%.

Regarding `NC1CCCC1`, the mortality entry in series [1] was “inactive”.

Consider `CCCCC/C=C\C=C\C(=O)N1CCCCCC1` [(2E,4Z-DECADIENOYL)HEXAMETHLENEIMINE], for which the mortality at 5000 µg/mL in [1] is 80%.

For the molecule `CCCCC/C=C/C=C/C(=O)N1CCCC1` [SARMENTINE], the mortality at 5000 µg/mL is 80% in series [2]; 80% in series [3]; less than 20% in series [4]; 80% in [1]; 80% in series [5]; 80% in [6]. In addition, the mortality at 5000 µg/mL in series [7] worked out at 80%; in [8], 80%; in series [9] it was 20%; in series [10] it was 80%; in series [11], 80%; in series [12], 80%. Also, the mortality at 5000 µg/mL in series [14] and in [15] was 80% in each case. Moreover, the mortality entry in [13] is listed as “Not Active”.

With `CCCCCCCCCC(=O)N1CCCCC1` [N-(DECANOYL)PIPERIDINE], in series [1], the mortality at 5000 µg/mL is 80%.
